Compound activity as filed in PubChem BioAssay.
VIM-2 inhibitor – VIM-2 metallo-beta-lactamase inhibitors, primary screen, biochemical, epi-absorbance readout, Pseudomonas aeruginosa enzyme; purified VIM-2, nitrocefin hydrolysis, epi-absorbance fluorescence; inhibition, % at 5.6 µM; 0.89% of 290,000 active;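 active means inhibition above the mean of all tested compounds plus 3 SD, cutoff set per screening run, cut at about 7.5% in these data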;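 further: red hydrolysis product quenches plate fluorescence so inhibitors raise well fluorescence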
ATG4B inh – ATG4B protease inhibitors, primary screen, biochemical, fluorescence, uHTS; inhibition, % at 8.33 µM; ATG4B cleavage of LC3-PLA2, NBD-HPC fluorescence, 1 h; 0.51% of 340,000 active; Cysteine protease ATG4B (Homo sapiens), Q9Y4P1; AID 504462, 2011; in the data active means inhibition above about 40%
Target sequence (Q9Y4P1 whole entry, looked up): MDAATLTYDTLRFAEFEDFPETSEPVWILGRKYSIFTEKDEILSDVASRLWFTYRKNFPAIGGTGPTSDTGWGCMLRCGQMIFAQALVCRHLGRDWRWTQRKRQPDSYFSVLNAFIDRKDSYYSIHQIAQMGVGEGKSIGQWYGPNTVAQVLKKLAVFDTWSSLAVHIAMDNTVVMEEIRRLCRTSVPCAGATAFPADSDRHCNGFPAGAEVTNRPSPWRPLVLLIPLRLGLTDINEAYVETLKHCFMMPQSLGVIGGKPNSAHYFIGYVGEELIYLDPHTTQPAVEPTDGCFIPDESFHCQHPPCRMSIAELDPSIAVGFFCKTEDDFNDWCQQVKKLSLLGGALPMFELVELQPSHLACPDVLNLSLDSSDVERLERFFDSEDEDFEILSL
MIN6 prolif – inducers of MIN6 beta-cell proliferation, primary screen, ATP luminescence, uHTS; MIN6 cells proliferation, ATPlite luminescence, 48 h; cells starved in 0.2% serum; 100% = growth in 10% serum; proliferation, % at 10 µM; 0.29% of 330,000 active; AID 2380, 2010;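 active means compounds whose signal lies at least 3.5 SD above the mean of all wells on their plate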
PvdQ inh – P. aeruginosa PvdQ acylase inhibitors, primary screen, biochemical, fluorescence, plate reader and imaging, single point; PvdQ acylase [Pseudomonas aeruginosa LESB58]; purified PvdQ acylase; inhibition, % at 10 µM; 0.063% of 340,000 active; in the data active means inhibition above about 30%, passing the limit was not always enough
IMP-1 inh-1 – IMP-1 metallo-beta-lactamase inhibitors, primary screen, biochemical, epi-absorbance readout, Pseudomonas aeruginosa enzyme; purified IMP-1, nitrocefin hydrolysis, epi-absorbance fluorescence; inhibition, % at 5.6 µM; 0.45% of 290,000 active;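 active means inhibition above the mean plus 3 SD of all compounds in the same screening run, cut at about 4.5% in these data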
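Assay system: purified recombinant IMP-1 beta-lactamase. Input: IMP-1 0.2 nM before substrate addition. Buffer or medium: Zinc- and detergent-supplemented HEPES buffer, pH 7.1. Schedule: 25 °C, 15 min preincubation, 25 min reaction. Signal: Epi-absorbance fluorescence, 480 nm excitation, 530 nm emission. Evaluation: percent inhibition from optical density relative to buffer-blank wells.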
HKDC1 inh – HKDC1 hexokinase inhibitors, primary screen, biochemical, fluorescence, uHTS; recombinant HKDC1, G6PDH/diaphorase resazurin coupled fluorescence; 0.16% of 340,000 active; inhibition, % at 20 µM;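 active means inhibition above about 35% when tested at 20 µM, limit read from the data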
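Test system: recombinant HKDC1 (HK5) hexokinase enzyme, produced in-house / Doses: 20 µM test compound, 1% DMSO / Timing: 90 min, room temperature / Detection: G6PDH/diaphorase-coupled fluorescence, 1 mM NADP, 100 µM resazurin, 525/613 nm / Control set: DMSO wells with and without enzyme mix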
IMP-1 inh-2 – IMP-1 metallo-beta-lactamase inhibitors, confirmation, selectivity assay for selective VIM-2 inhibitor project, biochemical, epi-absorbance readout, triplicate. shares compounds with VIM-2 inhibitor. purified IMP-1, nitrocefin hydrolysis, epi-absorbance fluorescence. inhibition, % at 5.6 µM. 1,300 tested, under 10 active. AID 1856, 2009; call rule not given here
VIM-2 FRET inh – VIM-2 inhibitors in FRET format, confirmation, artefact control for selective VIM-2 inhibitor project, biochemical, epi-absorbance artifact exclusion; shares compounds with VIM-2 inhibitor; purified VIM-2, CCF2 FRET substrate hydrolysis; inhibition, % at 5.6 µM; 23% of 1,300 active; AID 1857, 2009;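 active means inhibition above the mean of all tested compounds plus 3 SD, cut at about 19% in these data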
TEM-1 counter – TEM-1 serine beta-lactamase inhibitors, counter-screen for VIM-2 inhibitor project, biochemical, epi-absorbance, HTS. 3% of 1,300 active. shares compounds with VIM-2 inhibitor. inhibition, % at 5.6 µM. Purified TEM-1, nitrocefin hydrolysis, epi-absorbance fluorescence;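 active means inhibition above that campaign's mean inhibition plus 3 SD, cut at about 0.46% in these data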
Target sequence (P62593 whole entry, looked up): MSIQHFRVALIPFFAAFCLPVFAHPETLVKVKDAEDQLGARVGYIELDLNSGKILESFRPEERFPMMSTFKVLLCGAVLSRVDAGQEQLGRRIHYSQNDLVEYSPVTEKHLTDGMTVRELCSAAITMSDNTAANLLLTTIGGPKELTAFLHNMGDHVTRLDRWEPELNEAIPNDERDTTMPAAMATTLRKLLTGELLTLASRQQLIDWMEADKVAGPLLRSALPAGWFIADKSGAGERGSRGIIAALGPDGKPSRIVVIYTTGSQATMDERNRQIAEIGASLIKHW
VIM-2 inh conf – VIM-2 metallo-beta-lactamase inhibitors, confirmation, biochemical, epi-absorbance, hits shared with IMP-1 screen; purified VIM-2, nitrocefin hydrolysis; 96% of 1,300 active; inhibition, % at 5.6 µM; shares compounds with VIM-2 inhibitor;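 active means inhibition of the VIM-2 beta-lactamase enzyme above about 11% from the earlier first-round screen, limit read from the data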
A number is an active result; – = inactive; · = not tested or not shown. Hits are enriched below; roughly 2% of the tested compounds scored in any of these assays.

SMILES | VIM-2 inhibitor | ATG4B inh | MIN6 prolif | PvdQ inh | IMP-1 inh-1 | HKDC1 inh | IMP-1 inh-2 | VIM-2 FRET inh | TEM-1 counter | VIM-2 inh conf
Cc1cc(Nc2c(C)cccc2C)n2nc(C)nc2n1 | – | – | – | – | – | – | · | · | · | ·
N#Cc1c2c(c(NCCCN3CCOCC3)n3c1nc1ccccc13)CCC2 | 14.3 | – | – | – | – | – | – | – | – | 38.2
CCOC(=O)c1cc(-c2ccncc2)nc2c1c(C)nn2-c1ccccn1 | 42 | – | – | – | – | – | – | – | – | 58
N#Cc1cc(Cl)c(N2CCOCC2)cc1C#N | – | – | – | – | – | – | · | · | · | ·
CC(C)(C)N1CCC1CN (stereo not drawn) | – | – | – | – | – | – | · | · | · | ·
O=C(CCSCc1ccccc1Cl)NC1CCCCC1 | – | – | – | – | – | – | · | · | · | ·
CN1CCN(C(=O)CCn2c(=O)c3cccn3c3cccnc32)CC1 | 14 | – | – | – | – | – | – | – | – | 26
CCOc1ccc(C(=O)Nc2ccc(N3CCN(C)CC3)cc2)cc1Br | 24 | – | – | – | – | – | – | – | – | 43
O=C1CC2(CCCCC2)CC(=O)N1CCc1ccccc1 | · | – | · | – | · | – | · | · | · | ·
COc1ccc(C(C)=O)cc1CSCCC(=O)O | – | – | – | – | – | – | · | · | · | ·
O=C(O)c1ccc(Nc2cc(Cl)c3nonc3c2[N+](=O)[O-])cc1 | – | – | – | – | – | – | · | · | · | ·
CCn1c(=O)c2cc(C(=O)NCC(OC)OC)sc2c2ccccc21 | – | – | – | – | – | – | · | · | · | ·
CC(C)Oc1cccc(C(=O)NC(=S)Nc2ccc(N3CCN(C)CC3)cc2)c1 | 56 | – | – | – | – | – | – | – | – | 70
COc1ccc(Cl)c2c1[nH]c1nc(SCc3ccccn3)nnc12 | 13 | – | – | – | – | – | – | – | – | 21
O=C(O)C1Nc2c(cccc2C(F)(F)F)C2C=CCC12 (stereo not drawn) | – | · | · | · | – | · | · | · | · | ·
Cc1ccc2c(c1)c1nnc(SCC(=O)NC3CC3)nc1n2C | 16.6 | · | – | – | – | · | – | – | – | 27.9
CCc1nc(N2CCN(C(=O)c3ccco3)CC2)c2oc3ccccc3c2n1 | 33 | – | · | – | – | – | – | – | – | 41
COc1ccc(-n2nc(C(=O)NCC(=O)N3CCCC3)c3ccccc3c2=O)cc1Cl | – | – | – | – | – | – | · | · | · | ·
CCOc1ccccc1C(=O)Nc1ccc(S(=O)(=O)N2CCN(C)CC2)cc1 | 18 | – | – | – | – | – | – | – | – | 31
COc1ccc(-c2csc(CCN3N=C(C)CC3=O)n2)cc1 | – | – | – | – | – | – | · | · | · | ·
c1cn(CCCNc2ncnc3sc4c(c23)CCC4)cn1 | 28 | – | – | – | – | – | – | – | – | 56
CCCn1c2ccc(F)cc2c2nnc(SCCN3CCOCC3)nc21 | – | – | · | – | – | – | · | · | · | ·
COc1ccc2c(c1)c1nnc(SCC(=O)NC3CC3)nc1n2C | – | – | – | – | – | – | · | · | · | ·
Cc1cc(C)c2nc3nc(C)c(C)cc3c(N)c2c1 | 18 | – | – | – | – | – | – | – | – | 29
Cc1nc2ccc(S(=O)(=O)NCC(=O)N(C)Cc3ccccc3)cc2s1 | – | – | – | – | – | – | · | · | · | ·
SMILES | VIM-2 inhibitor | ATG4B inh | MIN6 prolif | PvdQ inh | IMP-1 inh-1 | HKDC1 inh | IMP-1 inh-2 | VIM-2 FRET inh | TEM-1 counter | VIM-2 inh conf
Cc1cc(=O)oc2cc(OCC(=O)Nc3ccc(CN4CCOCC4)cc3)ccc12 | – | – | – | – | – | – | · | · | · | ·
CC(=O)Nc1ccc(Nc2cc(N(C)C)c3nonc3c2[N+](=O)[O-])cc1 | 29.5 | – | – | – | – | – | – | – | – | 36.2
COc1ccc(-c2nc(C#N)c(NCCCn3ccnc3)o2)cc1OC | 17 | – | – | – | – | – | – | – | – | 43
Cc1nn2c(N3CCN(C)CC3)c3c(nc2c1-c1ccccc1)CCCC3 | 26.2 | – | – | · | – | – | – | – | – | 54.8
O=c1[nH]c(CN2CCN(c3ccc(F)cc3)CC2)nc2ccccc12 | 55.5 | – | – | – | – | – | – | – | – | –
O=C(OCC(=O)N1CCN(C(=O)c2ccco2)CC1)c1cc(-c2ccco2)nc2ccccc12 | 15.4 | – | – | – | – | 37.1 | – | – | – | 10.9
Cc1ccc(F)cc1NC(=O)N1c2ccccc2NC(=O)CC1C (stereo not drawn) | – | – | – | – | – | – | · | · | · | ·
CC(=C/c1ccccc1)/C=N/n1c(-c2ccncc2)n[nH]c1=S | 16.0 | – | 15.2 | – | – | – | – | 47.9 | – | 28.1
CCc1nc(Nc2ccc(N3CCN(C(C)=O)CC3)cc2)c2oc3ccccc3c2n1 | 82 | – | – | – | – | – | – | – | – | 84
Nc1ccc(Br)cc1Br | – | – | – | – | – | – | · | · | · | ·
CCCNC(=O)C(Cc1ccc(OC)cc1)NC(=O)c1ccc(Cl)cc1 (stereo not drawn) | · | – | – | – | · | – | · | · | · | ·
O=S(=O)(c1ccc(F)cc1)N1CCC(n2cnc3ccccc32)CC1 | – | – | – | – | – | – | · | · | · | ·
Cc1cc(NCCCn2ccnc2)n2ncc(-c3ccc(Cl)cc3)c2n1 | 35 | – | – | – | – | – | – | – | – | 50
O=C(NC1CCCCC1)c1sc(=S)n2c1[nH]c(=O)c1ccccc12 | – | – | – | – | – | – | · | · | · | ·
O=C1c2ccccc2C(=O)c2c1ccc(C(=O)N1CCCCC1)c2NCCO | – | – | – | – | – | – | · | · | · | ·
O=C(Cn1nnc(-c2cccs2)n1)Nc1ccccc1C(F)(F)F | – | – | – | – | – | – | · | · | · | ·
